From ChEMBL document CHEMBL5712087, “Targeting bromodomain-containing protein 4 (BRD4) inhibits MYC expression in colorectal cancer cells” (Neoplasia, 2019)
Active and inactive are the calls of the source. The rule behind the calls is not given here.

What was measured:
Format in all cases: cell-based
[1] = molecular target: T1, Protein cereblon/Bromodomain-containing protein 4 (Homo sapiens) (UniProt O60885+Q96SW2); experiment: PROTAC activity at BRD4/Cereblon in human LS174T-dbet1 resistant cells assessed as BRD4 protein degradation at 500 to 1000 nM for 24 hrs by Western blot analysis; conditions: dose 500-1000 nM
[2] = molecular target: T1, Protein cereblon/Bromodomain-containing protein 4 (Homo sapiens); experiment: PROTAC activity at BRD4/Cereblon in human LS174T cells assessed as BRD4 protein degradation at 500 nM for 2 hrs by Western blot analysis
Summary of the method: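 LS174t cells exposed 2 h to PROTAC; for washout, medium replaced and cells collected 22 h later. BRD4 by immunoblot (15 µg lysate, 10% SDS-PAGE, anti-BRD4 1:1,000 overnight at 4 °C, GAPDH/β-actin control).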

[3] = molecular target: T1, Protein cereblon/Bromodomain-containing protein 4 (Homo sapiens); experiment: PROTAC activity at BRD4/Cereblon in human LS174T-dbet1 resistant cells assessed as MYC mRNA level at 500 to 1000 nM for 24 hrs by RT-qPCR analysis; conditions: dose 500-1000 nM
Summary of the method: (§1)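 Total RNA from 10^6 cells after 24 h treatment, Trizol-extracted and integrity-checked. 0.7 µg reverse transcribed, then SYBR-type qPCR: 95 °C 5 min, 40 cycles of 95 °C 15 s/60 °C 60 s. Melting curves checked. MYC or BRD4 normalised to PPIA and ACTB by ΔΔCq. At least three experiments; means ± SD.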

[4] = molecular target: T1, Protein cereblon/Bromodomain-containing protein 4 (Homo sapiens); experiment: PROTAC activity at BRD4/Cereblon in human fibroblast cells assessed as decrease in BRD4 protein degradation at 500 to 1000 nM for 24 hrs by Western blot analysis; conditions: dose 500-1000 nM
Summary of the method: (§2)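 Cells treated 24 h across 1 nM–10 µM range (fibroblasts at 500/1000 nM). Immunoblot: RIPA lysate with 2.5 mmol/l DTT, 15 µg per lane on 10% SDS-PAGE, nitrocellulose, 5% milk block 1 h. BRD4 or MYC primary 1:1,000 overnight at 4 °C, HRP secondary 1:10,000 for 60 min; GAPDH/β-actin loading control; ECL detection.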

[5] = molecular target: T1, Protein cereblon/Bromodomain-containing protein 4 (Homo sapiens); experiment: PROTAC activity at BRD4/Cereblon in human HCT116 p53+/+ cells assessed as decrease in MYC protein expression at 5 to 10 uM for 24 hrs by Western blot analysis; conditions: HCT-116, dose 5-10 µM
Summary of the method: (§3)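 Eight CRC lines exposed 24 h to PROTAC at 5 or 10 µM (stocks 2 mM in DMSO, diluted in PBS or medium). Lysis in RIPA with protease/phosphatase inhibitors and 2.5 mmol/l DTT; 15 µg protein on 10% SDS-PAGE, semi-dry transfer to nitrocellulose. Anti-BRD4 or anti-MYC at 1:1,000 overnight at 4 °C; GAPDH or β-actin loading control; chemiluminescence.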

[6] = molecular target: T1, Protein cereblon/Bromodomain-containing protein 4 (Homo sapiens); experiment: PROTAC activity at BRD4/Cereblon in human LS174T cells assessed as decrease in MYC mRNA level at 100 to 1000 nM for 24 hrs by RT-qPCR analysis; conditions: dose 100-1000 nM; summary of the method: as §1
[7] = molecular target: T1, Protein cereblon/Bromodomain-containing protein 4 (Homo sapiens); experiment: PROTAC activity at BRD4/Cereblon in human LS174T cells assessed as BRD4 protein degradation at 250 to 500 nM pretreated with thalidomide for 4 hrs by Western blot analysis; conditions: dose 250-500 nM
[8] = molecular target: T1, Protein cereblon/Bromodomain-containing protein 4 (Homo sapiens); experiment: PROTAC activity at BRD4/Cereblon in human fibroblast cells assessed as effect on MYC protein expression at 500 to 1000 nM for 24 hrs by Western blot analysis; conditions: dose 500-1000 nM; summary of the method: as §2
[9] = molecular target: T1, Protein cereblon/Bromodomain-containing protein 4 (Homo sapiens); experiment: PROTAC activity at BRD4/Cereblon in human LS174T cells assessed as decrease in BRD4 protein degradation at 5 to 10 uM for 24 hrs by Western blot analysis; conditions: dose 5-10 µM; summary of the method: as §3
[10] = molecular target: T1, Protein cereblon/Bromodomain-containing protein 4 (Homo sapiens); experiment: PROTAC activity at BRD4/Cereblon in human Caco-2 cells assessed as decrease in BRD4 protein degradation at 5 to 10 uM for 24 hrs by Western blot analysis; conditions: dose 5-10 µM; summary of the method: as §3
[11] = molecular target: T2, von Hippel-Lindau disease tumor suppressor/Bromodomain-containing protein 4 (Homo sapiens) (UniProt O60885+P40337); experiment: PROTAC activity at BRD4/VHL E3 ligase in human COLO 320 cells assessed as decrease in MYC protein expression at 5 to 10 uM for 24 hrs by Western blot analysis; conditions: dose 5-10 µM; summary of the method: as §3
[12] = molecular target: T2, von Hippel-Lindau disease tumor suppressor/Bromodomain-containing protein 4 (Homo sapiens); experiment: PROTAC activity at BRD4/VHL E3 ligase in human Caco-2 cells assessed as decrease in MYC protein expression at 5 to 10 uM for 24 hrs by Western blot analysis; conditions: dose 5-10 µM; summary of the method: as §3
[13] = molecular target: T2, von Hippel-Lindau disease tumor suppressor/Bromodomain-containing protein 4 (Homo sapiens); experiment: PROTAC activity at BRD4/VHL E3 ligase in human LS174T cells assessed as BRD4 protein degradation at 250 nM for 2 hrs and measured 22 hrs after washout by Western blot analysis
Summary of the method: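 LS174t cells were exposed to PROTAC for 2 h. For washout, the PROTAC was removed by changing the culture medium and cells were harvested 22 h later. BRD4 was assessed by western blot (15 µg lysate, 10% SDS-PAGE, chemiluminescence), normalised against GAPDH/β-actin.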

[14] = molecular target: T2, von Hippel-Lindau disease tumor suppressor/Bromodomain-containing protein 4 (Homo sapiens); experiment: PROTAC activity at BRD4/VHL E3 ligase in human LS174T dbet1 resistant cells assessed as BRD4 protein degradation at 500 to 1000 nM for 24 hrs by Western blot analysis; conditions: dose 500-1000 nM
Summary of the method: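 Resistant LS174t cells were derived by four months' exposure to rising dBET1 concentrations, with outgrowing cells expanded. Resistant and parental cells were then treated and analysed for BRD4 and MYC protein by western blot (GAPDH/β-actin control) and for MYC mRNA by qPCR normalised to PPIA/ACTB (ΔΔCq).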

[15] = molecular target: T2, von Hippel-Lindau disease tumor suppressor/Bromodomain-containing protein 4 (Homo sapiens); experiment: PROTAC activity at BRD4/VHL E3 ligase in human HT-29 cells assessed as decrease in BRD4 protein degradation at 5 to 10 uM for 24 hrs by Western blot analysis; conditions: dose 5-10 µM; summary of the method: as §3
[16] = molecular target: T2, von Hippel-Lindau disease tumor suppressor/Bromodomain-containing protein 4 (Homo sapiens); experiment: PROTAC activity at BRD4/VHL E3 ligase in human DLD-1 cells assessed as decrease in MYC protein expression at 5 to 10 uM for 24 hrs by Western blot analysis; conditions: dose 5-10 µM; summary of the method: as §3
[17] = molecular target: T2, von Hippel-Lindau disease tumor suppressor/Bromodomain-containing protein 4 (Homo sapiens); experiment: PROTAC activity at BRD4/VHL E3 ligase in human Caco-2 cells assessed as decrease in BRD4 protein degradation at 5 to 10 uM for 24 hrs by Western blot analysis; conditions: dose 5-10 µM; summary of the method: as §3
[18] = molecular target: T2, von Hippel-Lindau disease tumor suppressor/Bromodomain-containing protein 4 (Homo sapiens); experiment: PROTAC activity at BRD4/VHL E3 ligase in human SW480 cells assessed as decrease in MYC protein expression at 5 to 10 uM for 24 hrs by Western blot analysis; conditions: dose 5-10 µM
Summary of the method: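 Eight CRC lines, including LS174t (RPMI 1640) and SW480 (DMEM/HamsF12), all with 10% FCS, were treated with PROTAC at 5 and 10 µM. BRD4 and MYC proteins were detected by immunoblot (RIPA lysate, 15 µg, 10% gel, primary 1:1,000 overnight at 4 °C), with GAPDH/β-actin as loading control.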

T2 sequence (P40337 whole entry, looked up, other chains not shown): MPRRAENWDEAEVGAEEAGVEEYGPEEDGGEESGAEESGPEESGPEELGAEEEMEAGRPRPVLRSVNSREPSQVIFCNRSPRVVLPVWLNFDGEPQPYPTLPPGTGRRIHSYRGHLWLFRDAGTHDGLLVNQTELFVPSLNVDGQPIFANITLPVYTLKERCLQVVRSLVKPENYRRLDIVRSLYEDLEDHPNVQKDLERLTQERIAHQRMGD
T1 sequence (Q96SW2 whole entry, looked up, other chains not shown): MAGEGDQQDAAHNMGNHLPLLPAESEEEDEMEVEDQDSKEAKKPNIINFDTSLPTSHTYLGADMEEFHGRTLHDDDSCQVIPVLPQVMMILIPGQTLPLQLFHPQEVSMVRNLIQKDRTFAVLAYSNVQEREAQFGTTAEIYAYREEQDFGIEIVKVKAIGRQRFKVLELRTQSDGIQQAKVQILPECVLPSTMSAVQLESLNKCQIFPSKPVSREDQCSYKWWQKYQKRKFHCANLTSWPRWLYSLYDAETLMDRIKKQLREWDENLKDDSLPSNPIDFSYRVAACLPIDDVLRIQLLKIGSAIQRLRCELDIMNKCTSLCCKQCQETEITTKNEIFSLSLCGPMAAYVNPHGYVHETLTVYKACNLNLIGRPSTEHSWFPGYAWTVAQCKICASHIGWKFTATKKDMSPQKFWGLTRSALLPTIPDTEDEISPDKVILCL

With `Cc1sc2c(c1C)C(c1ccc(Cl)cc1)=N[C@@H](CC(=O)NCCCCNC(=O)COc1cccc3c1C(=O)N(C1CCC(=O)NC1=O)C3=O)c1nnc(C)n1-2` (stereo partly drawn) the Activity [1] was “inactive”, the Activity [2] was “Active” and the Activity [3] was “inactive”. For the same compound, the Activity [4] was “Active”, the Activity [5] was “Active” and the Activity [6] was “Active”. For the same compound, the Activity [7] was “inactive”, the Activity [8] was “inactive” and the Activity [9] was “Active”. For the same compound, the Activity [10] was “Active”.
With `Cc1ncsc1-c1ccc(CNC(=O)[C@@H]2C[C@@H](O)CN2C(=O)[C@@H](NC(=O)COCCOCCOCCNC(=O)C[C@@H]2N=C(c3ccc(Cl)cc3)c3c(sc(C)c3C)-n3c(C)nnc32)C(C)(C)C)cc1` the Activity [11] was “Active”, the Activity [12] was “Active” and the Activity [13] was “inactive”. For the same compound, the Activity [14] was “Active”, the Activity [15] was “Active” and the Activity [16] was “inactive”. For the same compound, the Activity [17] was “Active” and the Activity [18] was “Active”.
